Screening results as filed in PubChem.
NR2F2 inh = inhibitors of human COUP-TFII (NR2F2). P24468. HEK293T NGFI-A luciferase reporter, luminescence. AID 686940. inhibition, % at 8.6 µM. 370,000 compounds, 0.7% hits;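 active means inhibition above a per-plate cutoff, mean inhibition of test wells between control levels plus 3 SD, cut at about 38% in these data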;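 further: cells cotransfected with COUP-TFII expression vector driving the NGFI-A reporter; 0% = median of COUP-TF2 test wells and 100% = reporter-only cells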
CHT allo act = human CHT allosteric activation | AID 488977 | CHT-expressing cells, membrane potential dye, choline EC20; stronger effect = higher value; LV-AA mutant CHT in HEK293 cells | 310,000 compounds, 0.49% hits | B-score at 10 µM | Q9GZV3;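 active means initial fluorescence not abnormally high and integrated response B-score, plate-corrected, over 3 SD above library mean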
Target sequence (Q9GZV3 whole entry, looked up): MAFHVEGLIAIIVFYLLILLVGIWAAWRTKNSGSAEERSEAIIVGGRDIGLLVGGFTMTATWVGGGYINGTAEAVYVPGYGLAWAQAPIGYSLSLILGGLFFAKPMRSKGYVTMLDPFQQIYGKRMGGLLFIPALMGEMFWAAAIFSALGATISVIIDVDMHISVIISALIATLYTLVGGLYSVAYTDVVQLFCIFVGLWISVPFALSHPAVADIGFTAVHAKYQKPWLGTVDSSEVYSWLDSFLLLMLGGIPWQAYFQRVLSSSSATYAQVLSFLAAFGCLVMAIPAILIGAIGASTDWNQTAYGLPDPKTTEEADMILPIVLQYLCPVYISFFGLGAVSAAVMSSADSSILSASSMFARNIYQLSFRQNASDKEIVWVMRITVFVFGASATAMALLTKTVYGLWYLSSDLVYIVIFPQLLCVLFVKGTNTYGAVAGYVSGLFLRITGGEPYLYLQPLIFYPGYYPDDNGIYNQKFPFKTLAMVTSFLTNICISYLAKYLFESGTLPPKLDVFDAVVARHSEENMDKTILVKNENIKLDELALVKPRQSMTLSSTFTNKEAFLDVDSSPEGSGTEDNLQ
NR2E3 ag-1 = agonists of human NR2E3 nuclear receptor; inhibition of corepressor binding, % at 3.98 µM; CHO-S Gal4-NCOR/VP16-NR2E3 two-hybrid, luciferase; Q9Y5X4; 360,000 compounds, 0.35% hits;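 active means inhibition above the mean of all tested compounds plus 3 SD, cut at about 70% in these data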;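 further: 0% = DMSO with NR2E3 transfected cells and 100% = cells lacking NR2E3 construct; higher means lower luciferase signal from less NR2E3 corepressor binding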
NR2E3 ag-2 = activates human photoreceptor nuclear receptor NR2E3. GST-NR2E3/biotin-RetCOR TR-FRET, 1536-well. 320,000 compounds, 0.12% hits. inhibition of corepressor binding, % at 4.78 µM. Q9Y5X4. AID 2300;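 active means percent inhibition above the cutoff of mean plus 3 SD of all tested compounds, set per screening campaign, cut at about 20% in these data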;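 further: 0% = DMSO wells and 100% = biotin wells as full block of FRET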
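Format: 1536-well format; test system: GST-NR2E3 and biotin-RetCOR proteins; read-out basis: percent inhibition of TR-FRET ratio; timing: 5 h incubation at 4 °C; detection: time-resolved FRET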
GalR3 antag = antagonists of human GalR3 | HEK293 GalR3-CNG cAMP membrane potential fluorescence; galR3 body fused to GalR1 C-terminus | inhibition, % at 3 µM | O60755 | 360,000 compounds, 0.44% hits;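 active means inhibition above the screen-wide average plus 3 SD, cut at about 13% in these data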;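 further: forskolin and galanin both at EC90 stimulate the cells; cAMP rise reported by CNG channel membrane potential dye signal; 0% = forskolin plus galanin with DMSO and 100% = forskolin alone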
CHT inh = human CHT choline transport inhibition. Q9GZV3. CHT-expressing cells, membrane potential dye, choline response; stronger effect = lower value. B-score at 10 µM. 310,000 compounds, 0.86% hits. AID 488975;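 active means B-score over 3 SD under the library average, and starting fluorescence ratio not unusually high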;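 further: choline stimulus applied at its EC90 after an EC20 pre-addition; B-score computed on integrated fluorescence ratio after choline addition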
Starred values were filed as active, the others as inactive; i = inactive; nt = not tested or not shown. Only some compounds are listed: those with a hit (about 2.3% of all), similar ones and a draw of the others.

SMILES	NR2F2 inh	CHT allo act	NR2E3 ag-1	NR2E3 ag-2	GalR3 antag	CHT inh
O=C(NCc1ccccc1Cl)C1CCC(CNS(=O)(=O)c2cccc3cccnc23)CC1 (stereo not given)	18	nt	nt	nt	nt	nt
CN(C)c1ccc(C=c2c3ccccc3n3c2cc(-c2ccc(Cl)cc2)[n+]3C)cc1	59*	nt	7	nt	-3	nt
Oc1ccc2[nH]cc(CCc3ccccc3)c2c1-c1ccccc1	10	nt	nt	nt	nt	nt
N#CC(c1ccc(Cl)cc1)c1ccc2c(C(F)(F)F)cc(C(F)(F)F)nc2n1 (stereo not given)	58*	i	62	0	36*	i
CCn1c(N)nc2c1c(=O)n(C)c(=O)n2C	1	i	-1	3	4	i
CC(C)(C)c1ccc(/C=C(\c2nc3ccccc3[nH]2)S(=O)(=O)c2ccccc2)cc1	nt	i	81*	1	nt	i
COc1ccc(-c2[nH]n(-c3ccc([N+](=O)[O-])cc3)c(=O)c2C=NCCN2CCNCC2)cc1	nt	9.3*	nt	1	nt	i
CCN1CCCCC(NC(=O)c2ccc(C)cc2)C1=O (stereo not given)	-18	nt	nt	nt	nt	nt
Cc1ccc(OC(C)C(=O)Nc2ccc(S(=O)(=O)Nc3nccs3)cc2)cc1 (stereo not given)	5	i	-18	3	0	i
CCCCNS(=O)(=O)CC1NCc2cc(OC)ccc21 (stereo not given)	-16	nt	nt	nt	nt	nt
Cc1noc(C)c1COC(=O)c1cc(F)c(F)cc1Cl	7	i	-12	-5	-3	i
Nc1nc(N2CCN(C/C=C/c3ccccc3)CC2)nc2ccccc12	-1	i	-1	5	-5	-6.8*
COC(=O)[C@]12C[C@H](CC(=O)N3CCCCC3)C(=O)N(Cc3ccco3)C1=C[C@H](COCc1ccccc1)O[C@@H]2C	-8	nt	nt	nt	nt	nt
Nc1nc(SCC(=O)c2cc(F)ccc2F)n[nH]1	15	i	3	0	-4	i
CC(C)C(c1nnnn1Cc1ccc(F)cc1)N1CCN(C2CCCC2)CC1 (stereo not given)	3	i	-28	6	0	i
Cc1c(NC(=O)C2CCCN(S(=O)(=O)c3ccccc3[N+](=O)[O-])C2)c(=O)n(-c2ccccc2)n1C (stereo not given)	-1	nt	nt	nt	nt	nt
Cc1ccc(S(=O)(=O)/N=C2/NC(=O)/C(=C/c3ccncc3)S2)cc1	5	i	nt	1	5	-5.3*
CCN1CCN(c2nc3c(c(=O)n(C)c(=O)n3C)n2CCSc2nccc(C)n2)CC1	-20	i	-9	0	-5	-7.5*
COC(=O)C[C@@H]1CC[C@H]2[C@@H](COc3ccc(NC(=O)NC(C)C)cc3C(=O)N2C)O1	-7	nt	nt	nt	nt	nt
CC(Oc1ccc(Br)cc1)C(=O)Nc1ccc(S(=O)(=O)N(C)C2CCN(C)CC2)cc1 (stereo not given)	7	7.1*	26	-2	-5	i
CCC1CCCCN1CCCNC(=O)c1ccc2c(c1)N(Cc1c(F)cccc1Cl)C(=O)CS2 (stereo not given)	19	i	6	4	-12	-5.4*
Cc1ccc(-n2c(C)nn(CC3CC3)c2=O)cc1	-3	i	14	2	-1	i
COc1ccc(C2CCCN2CC(O)COc2ccccc2C(C)C)cc1 (stereo not given)	1	10*	-20	0	-6	i
COc1ccc(CNc2ncnc3c2[nH]c2cc(OC)c(OC)cc23)cc1	-25	i	17	1	0	i
Cc1ccc(N/C(N)=N/c2nc(C)cc(N3CCCCC3)n2)c(C)c1	47*	i	-35	-5	-12	i
O=C([O-])c1cc(-c2ccccc2)cc(-c2ccccc2)[n+]1Cc1ccccc1	-19	6.8*	nt	2	-3	i
